# Screening data from PubChem BioAssay.
# Fh CTSL1 inh: counter-screen for PFM18AAP inhibitors: inhibitors of F. hepatica cathepsin L1. inhibition, % at 5.96 µM. recombinant F. hepatica cathepsin L1, Z-Leu-Arg-MCA fluorescence. hit rate 0.49% among 300,000;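 active = inhibition above the mean of all tested compounds plus 3 SD, set per screening campaign, cut at about 17% in these data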;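 also: 0% = plate median of test compound wells and 100% = 1 µM Z-Phe-Ala-diazomethylketone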
# Myeloid diff MLP: promotes myeloid progenitor differentiation | hit rate 1% among 360,000 | AID 624256 | calls only at 10 µM | ER-HoxA9 myeloid progenitors, lysozyme-GFP differentiation, flow cytometry;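 active = normalized GFP-positive differentiation at or above the plate's own cutoff, the solvent-only control mean plus 3 SD; inconclusive = no clear call, values can overlap the other calls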;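 also: cells exposed to compound for four days before flow analysis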
# HCV core dimer: blocks dimerization of HCV core protein | hit rate 0.33% among 300,000 | inhibition, % at 5 µM | TR-FRET GST/Flag-core106 dimerization, 1536-well | AID 1899;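 active = inhibition above the mean of all tested compounds plus 3 SD, set per screening campaign, cut at about 45% in these data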
#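 Material: GST/Flag-tagged HCV core106 proteins. Incubation: 4 h, 22.5 °C incubation. Read-out basis: inhibition (%) from 671 over 617 nm ratio. Measured by: TR-FRET, excitation 340 nm, emission 617 and 671 nm.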
# PP5 inh: blocks human protein phosphatase 5 activity; purified PP5c, OMFP substrate fluorescence; inhibition, % at 6.7 µM; hit rate 0.18% among 320,000;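 active = inhibition above the campaign's mean inhibition across all tested compounds plus 3 SD, cut at about 9.5% in these data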;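 also: 0% = DMSO only and 100% = 100 µM cantharidin control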
# PP1 inh: counter-screen for PP5 inhibitors: inhibitors of human PP1-alpha | P62136 | purified PP1alpha, OMFP fluorescence | inhibition, % at 6.7 µM | hit rate 0.9% among 320,000 | AID 2235;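 active = inhibition above the mean inhibition of all tested compounds plus 3 SD, computed separately for each screening campaign, cut at about 15% in these data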
# Target sequence (P62136 whole entry, looked up): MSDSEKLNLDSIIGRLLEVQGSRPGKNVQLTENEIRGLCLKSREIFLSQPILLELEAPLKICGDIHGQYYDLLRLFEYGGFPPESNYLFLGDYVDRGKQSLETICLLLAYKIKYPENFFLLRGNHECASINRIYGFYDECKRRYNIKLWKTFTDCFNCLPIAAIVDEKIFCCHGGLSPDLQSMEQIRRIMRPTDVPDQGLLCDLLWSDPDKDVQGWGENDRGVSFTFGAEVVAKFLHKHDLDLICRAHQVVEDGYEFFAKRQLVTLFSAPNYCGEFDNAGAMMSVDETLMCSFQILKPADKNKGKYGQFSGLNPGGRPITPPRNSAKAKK
# NadD inh: blocks S. aureus nicotinate mononucleotide adenylyltransferase. hit rate 0.78% among 360,000. inhibition, % at 20 µM. purified NadD enzyme, colorimetric absorbance read-out; in the data active = inhibition above about 26%
# NadD inh conf: NadD (S. aureus) inhibition, single concentration confirmation. shares compounds with NadD inh. purified S. aureus NadD, colorimetric enzyme assay. inhibition, % at 20 µM. hit rate 13% among 2,000. AID 624309; in the data active = inhibition mostly above about 42%, no sharp cut-off; inactive = mostly below about 42%
# Starred values were filed as active, the others as inactive; i = inactive; ? = inconclusive; / = not tested or not shown; + = active, no number. Sampled rows, rich in hits. Any-hit rate of the full collection: about 3.1%.
SMILES,Fh CTSL1 inh,Myeloid diff MLP,HCV core dimer,PP5 inh,PP1 inh,NadD inh,NadD inh conf
COc1cccc(C(=O)N(Cc2ccco2)c2c(N)n(Cc3ccccc3)c(=O)[nH]c2=O)c1,/,i,/,0,0,1,/
CCNc1ccc(Br)cc(C(=O)/C=C/c2ccc(Cl)cc2)c1=O,2,i,24,-4,7,44*,18
CC1CCCN(C(=S)SCC(=O)c2cc(Br)cc(Br)c2O)C1 (stereo not drawn),3,i,3,-1,-2,64*,10
O=C(CC[C@H]1O[C@@H](n2ccc(=O)[nH]c2=O)[C@H](O)[C@@H]1O)NCCN1CCOCC1,/,i,/,/,/,4,/
Cc1ccc(-c2cccc(C3CC=CC4C3C(=O)N(Cc3ccccc3)C4c3ccc(C(F)(F)F)cc3)c2)cc1 (stereo not drawn),3,i,16,2,1,20,/
O=C(CNC(=O)c1ccco1)Nc1ccc(N2CCCCCC2)cc1,/,i,/,0,-1,4,/
CCN(C(=O)COC(=O)CSc1ccc(F)cc1)c1c(N)n(Cc2ccccc2)c(=O)[nH]c1=O,/,i,/,3,0,-4,/
O=C(CCc1nc(-c2ccccc2F)no1)Nc1cccnc1,0,i,-2,2,1,66*,-4
CSc1ccc(/C=C/C(=O)OCC(=O)NC2CCS(=O)(=O)C2)cc1 (stereo not drawn),/,i,/,3,0,-2,/
CCCN(Cc1nnc(-c2cccs2)o1)C(=O)c1cccc(S(=O)(=O)N2CCOCC2)c1,/,i,/,-1,-6,2,/
CC(C)CCNC(=O)C1c2ccccc2Oc2ccccc21,3,i,2,5,0,-2,/
C/C(CC1CC(COCC(C)C)OC1=O)=N\Nc1nc(-c2ccccc2)cs1 (stereo not drawn),1,i,34,1,7,28*,13
O=C(NCC1CCN(Cc2cccc(Cl)c2)CC1)Nc1ccccc1Cl,/,i,/,/,/,-8,/
COc1cc(/C=C(\C#N)c2nc3ccccc3[nH]2)ccc1Oc1ccc([N+](=O)[O-])cn1,2,i,9,2,7,33*,18
CC(=O)c1ccc(NC(=O)COC(=O)c2c3c(nc4ccccc24)/C(=C\c2cccs2)CCC3)cc1,3,i,14,3,-1,27*,11
Cn1nc(-c2ccc(Cl)cc2)c2cc(C(=O)NC3CC3)sc21,0,i,4,2,-1,-1,/
COc1ccccc1N1CCN(c2ccc3c(c2)S(=O)(=O)c2cccc(C(=O)NCc4cccc(F)c4)c2C3=O)CC1,/,i,/,/,/,31*,18
O=C(NCCS(=O)(=O)NCCCc1ccccc1)c1ccccc1,-1,i,-1,1,-6,-1,/
O=C(NCCN1C(=O)S/C(=C\c2ccc(Cl)c(Cl)c2)C1=O)c1ccc2c(c1)C(=O)N(Cc1ccncc1)C2=O,-3,i,38,0,7,28*,-4
Cc1ccc(C(=O)Nc2ccc(N3CCN(C(=O)c4ccco4)CC3)cc2)cc1,5,i,3,2,1,-9,/
O=C(C1=C(O)C(=O)N(CCN2CCOCC2)C1c1cccc([N+](=O)[O-])c1)c1cc2ccccc2o1 (stereo not drawn),/,i,/,/,/,16,/
COCCNc1nc(-c2cc(C)n(CCc3ccc(OC)cc3)c2C)cs1,1,i,43,1,13,36*,21
CCOc1ccc(OCC)c(NC(=O)C2C3C=CC(O3)C2C(=O)O)c1 (stereo not drawn),/,i,/,/,/,-3,/
O=C(c1cc2c(s1)CCCC2)N1CCN(Cc2ccc3c(c2)OCO3)CC1,6,i,11,1,2,0,/
COc1cc(NS(=O)(=O)c2ccc(NC(=S)NC(=O)c3sc4cc(F)ccc4c3Cl)cc2)nc(OC)n1,-10,i,13,2,-8,35*,24
SMILES,Fh CTSL1 inh,Myeloid diff MLP,HCV core dimer,PP5 inh,PP1 inh,NadD inh,NadD inh conf
CCOc1ccc2nc(SCC(=O)N3c4ccccc4Sc4ccccc43)sc2c1,-2,i,-13,0,-2,-2,/
O=C(Nc1cccc(S(=O)(=O)NC2=NCCC2)c1)c1cnc(Cl)c(Cl)c1,/,i,/,2,-2,3,/
CN(C)C(CNC(=O)c1cc(-c2ccco2)nc2ccccc12)c1ccccc1 (stereo not drawn),/,i,/,/,/,59*,59*
O=C1OC(c2cccs2)=N/C1=C\c1ccc(-c2cccc(Cl)c2)o1,-3,i,21,3,0,46*,8
Cc1cc2cc(CNC(=S)NCc3ccccc3)ccc2n1C,2,i,4,3,2,52*,-10
O=C(COC(=O)c1cc(-c2ccco2)nc2ccccc12)NCc1ccc2c(c1)OCO2,0,i,36,0,4,43*,-4
CCCOC(=O)c1ccc(NC(=O)C(=O)NCC2CCCO2)cc1 (stereo not drawn),1,i,5,1,-3,1,/
CC(C)C[C@@H](CNCC(=O)[C@H](Cc1c[nH]c2ccccc12)NC(=O)c1[nH]cnc1C(=O)N[C@@H](C)CN)NC(=O)c1nc[nH]c1C(=O)N[C@@H](CC(=O)O)C(=O)O,/,i,/,/,/,14,/
Cc1cc(SCC(=O)c2ccc(Cl)cc2)nc(=O)[nH]1,-3,i,6,0,-1,8,/
CCCCCCSc1cccc(-c2nc3ccc(C)cn3c2NCc2ccccc2)c1,3,i,-12,4,13,-4,/
Cc1ccccc1CN1C(=O)C(C)Sc2ccc(-c3ccco3)cc21 (stereo not drawn),/,i,/,/,/,43*,50*
O=C(N/N=C/c1ccc(COc2ccc(Br)cc2)o1)c1ccc2c(c1)OCO2,/,i,/,/,/,10,/
CCOC(=O)c1sc2nc3c(SCC(=O)O)cc(C(=O)c4ccccc4O)cn3c(=O)c2c1C,2,i,-302,1,13,27,/
O=C(CSc1nc2c(cnn2-c2ccc(F)cc2)c(=O)[nH]1)N1N=C(c2cccs2)CC1c1ccc(F)cc1 (stereo not drawn),/,i,/,/,/,54*,1
Cc1ccc(Cl)cc1N1CCN(S(=O)(=O)c2ccc3[nH]c(=O)c(=O)[nH]c3c2)CC1,1,i,26,2,10,37*,49*
CCOC(=O)c1cc(-c2ccco2)nc2c1c(C)nn2-c1ccccc1,4,i,59*,1,-3,33*,8
Cc1nc(S/C(=C/c2ccc(-c3ccc(C(=O)O)cc3)o2)C(=O)O)n[nH]1,9,i,-25,-1,2,2,/
COc1ccc(NC(=O)c2cccc(N3C(=O)c4ccc(C(=O)Nc5ccc(OC)c(O)c5)cc4C3=O)c2)cc1O,2,i,17,2,2,44*,35
CC1(C)CC[C@]2(C(=O)O)CC[C@]3(C)C(=CC[C@@H]4[C@@]5(C)CC[C@H](O)C(C)(C)[C@@H]5CC[C@]43C)[C@@H]2C1,-1,i,23,-1,-2,30*,10
Cc1ccc(-c2c(C(=O)Nc3ccccc3C)c(C)[nH]c(=S)c2C#N)o1,0,i,41,2,4,31*,3
